pIC50: −log10 of the molar value. Values after ≈ are worked out from the molar mass of the structure shown.
Columns and labels:
[1] = Solubility in MeOH solution; assay type: physicochemical
MV4-11 = experiment: Cytotoxicity against human MV4-11 cells incubated for 72 hrs by MTT assay; assay type: functional, cell-based; conditions: MV4-11, 72 h
Method in brief: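 Leukemia cells were grown with 10% FBS at 37 °C in 5% CO₂; MV4-11 was kept in IMDM. Cells were seeded at 1–4 × 10⁴ per well, and an equal volume of medium containing increasing inhibitor concentrations was added. MTT was added for 2–4 h, formazan was dissolved in DMSO, and OD was read at 570 nm to derive IC50.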

[2] = Solubility in EtOH solution; assay type: physicochemical
[3] = Solubility in water; assay type: physicochemical
[4] = Solubility in PBS solution; assay type: physicochemical

solubility [1] [µg/mL]	solubility [2] [µg/mL]	solubility [3] [µg/mL]	solubility [4] [µg/mL]	SMILES	pIC50 (MV4-11)
5840 (≈ 14.6 mM)	4100 (≈ 10.3 mM)	26.7 (≈ 0.0668 mM)	10.2 (≈ 0.0255 mM)	C#Cc1ccn2cc(-c3ccc(NC(=O)Nc4cc(C(C)(C)C)on4)cc3)nc2c1	8.46
–	–	–	–	CC(C)(C)c1cc(NC(=O)Nc2ccc(-c3cn4cccc(F)c4n3)cc2)no1	7.91
–	–	–	–	CC(C)(C)c1cc(NC(=O)Nc2ccc(-c3cn4cccnc4n3)cc2)no1	6.77

Source: ChEMBL document CHEMBL3593173, “Discovery of novel N-(5-(tert-butyl)isoxazol-3-yl)-N'-phenylurea analogs as potent FLT3 inhibitors and evaluation of their activity against acute myeloid leukemia in vitro and in vivo” (Bioorg Med Chem, 2015)
